Experiment [1] relates to TAR DNA-binding protein 43 (Homo sapiens), Q13148 [K181E]. Nature of the experiment: Inhibition of doxycycline induced TDP-43 K181E mutant anisosomes formation in human U2OS cells expressing ALS-causing TDP-43 K181E mutant anisosomes assessed as change in TDP-43 droplets morphology at 1 to 10 uM incubated for 24 hrs by fluorescence imaging analysis. The experiment is classed as cell-based. The following applies: dose 1-10 µM. In a few lines: (§1)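 U2OS cells stably expressing inducible TDP-43 K181E or NCOR2 anisosomes, treated with compound for 24 h (10uM, or a concentration series), then fixed and imaged; fraction of demixing cells quantified from fluorescent images.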
Chain of TAR DNA-binding protein 43 (Homo sapiens), Q13148 [K181E] (Q13148 whole entry K181E): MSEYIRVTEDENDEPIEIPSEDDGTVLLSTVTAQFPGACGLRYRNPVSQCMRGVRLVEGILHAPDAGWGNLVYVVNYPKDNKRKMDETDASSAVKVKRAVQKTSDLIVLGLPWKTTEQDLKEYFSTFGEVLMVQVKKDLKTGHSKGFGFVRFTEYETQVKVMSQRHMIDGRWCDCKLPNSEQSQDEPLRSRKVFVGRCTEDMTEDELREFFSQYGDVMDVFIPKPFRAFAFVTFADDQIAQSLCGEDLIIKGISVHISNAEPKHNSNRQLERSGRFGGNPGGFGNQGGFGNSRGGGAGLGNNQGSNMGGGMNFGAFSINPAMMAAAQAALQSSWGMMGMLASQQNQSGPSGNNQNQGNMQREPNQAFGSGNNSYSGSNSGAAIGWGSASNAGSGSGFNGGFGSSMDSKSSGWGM

Experiment [2] has as its target TAR DNA-binding protein 43 (Homo sapiens) (UniProt Q13148). Nature of the experiment: Inhibition of human TDP-43 in human SH-SY5Y cells assessed a splicing changes in normal STMN2 mRNA at 10 uM incubated for 24 hrs by qPCR analysis. The experiment is classed as cell-based. In a few lines:
(§2)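 SH-SY5Y neuron-like cells (DMEM/F12, 10% FBS) given compound at 10uM final for 24 h; total RNA then harvested and normal and cryptic spliced STMN2 mRNA quantified by real-time PCR.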
Background: In qPCR the cycle at which signal appears reflects the starting amount.

For experiment [3], the system named is DLD-1. Nature of the experiment: Inhibition of doxycycline induced TDP-43 2KQ mutant anisosomes formation in human DLD-1 cells expressing TDP-43 2KQ mutant anisosomes at 10 uM incubated for 24 hrs by fluorescence imaging analysis. In kind it is cell-based. The method, boiled down: (§3)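 Stable lentivirally transduced DLD1 (single-cell clones sorted by fluorescence) or U2OS lines expressing inducible TDP-43 anisosomes; plated 4000 cells/well, overnight, then compound 24 h; cells fixed, fluorescent anisosomes imaged on ImageExpress HTai and anisosome number per cell quantified.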

Another experiment has as its system U2OS. Kind of experiment: Inhibition of doxycycline induced TDP-43 2KQ mutant anisosomes formation in human U2OS cells expressing TDP-43 2KQ mutant anisosomes at 10 uM incubated for 24 hrs by fluorescence imaging analysis. The experiment is classed as cell-based. In a few lines:
as §3

Experiment [4] has as its target Nuclear receptor corepressor 2 (Homo sapiens) (UniProt Q9Y618). Kind of experiment: Inhibition of doxycycline induced NCOR2 anisosomes formation in human U2OS cells expressing ALS-causing NCOR2 anisosomes assessed as change in NCOR2 droplets morphology at 10 uM incubated for 24 hrs by fluorescence imaging analysis. In kind it is cell-based. The method, boiled down:
as §1

Experiment [5] concerns DLD-1. Nature of the experiment: Inhibition of sodium arsenite induced stress granule formation in human DLD-1 cells at 10 uM incubated for 24 hrs followed by sodium arsenite stimulation for 1 hr by G3BP1 staining based immunostaining analysis. In kind it is functional, cell-based. In a few lines:
(§4)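 DLD1 cells on glass-bottom plates treated with compound at 10uM for 24 h, then 250uM sodium arsenite for 1 h; DMSO control. Fixed in 4% PFA 10 min RT, permeabilized, blocked (5% BSA, 0.1% Triton X-100), stained with anti-G3BP1 and anti-NPM1 (1:100, 1 h RT), secondaries 1:1000 30 min, DAPI; spinning-disc confocal max-projection images analysed.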

In experiment [6] the test system is DLD-1. Nature of the experiment: Inhibition of sodium arsenite stimulated human DLD-1 cells assessed as change in nucleolus morphology at 10 uM incubated for 24 hrs followed by sodium arsenite stimulation for 1 hr by NPM1 staining based immunostaining analysis. The experiment is classed as functional, cell-based. In a few lines: as §4
The next experiment deals with SH-SY5Y. Kind of experiment: Inhibition of TDP-43 2KQ mutant in human SH-SY5Y cells assessed a splicing changes in cryptic STMN2 mRNA at 10 uM incubated for 24 hrs by qPCR analysis. In kind it is cell-based. The method, boiled down:
as §2

Activity calls are given as the source filed them. No cut-off for these calls is given here.

Chain of TAR DNA-binding protein 43 (Homo sapiens) (Q13148 whole entry, canonical isoform): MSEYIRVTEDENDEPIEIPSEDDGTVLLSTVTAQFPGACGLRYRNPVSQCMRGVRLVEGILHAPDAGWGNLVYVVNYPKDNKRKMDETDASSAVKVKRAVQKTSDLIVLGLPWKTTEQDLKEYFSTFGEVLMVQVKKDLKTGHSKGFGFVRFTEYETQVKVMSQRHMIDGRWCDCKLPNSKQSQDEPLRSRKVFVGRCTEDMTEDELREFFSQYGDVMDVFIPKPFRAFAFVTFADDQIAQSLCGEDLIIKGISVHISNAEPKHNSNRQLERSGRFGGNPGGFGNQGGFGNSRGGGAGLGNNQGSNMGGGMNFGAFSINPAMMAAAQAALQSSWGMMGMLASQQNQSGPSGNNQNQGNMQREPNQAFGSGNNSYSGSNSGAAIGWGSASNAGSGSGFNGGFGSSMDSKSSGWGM
Chain of Nuclear receptor corepressor 2 (Homo sapiens) (Q9Y618 whole entry): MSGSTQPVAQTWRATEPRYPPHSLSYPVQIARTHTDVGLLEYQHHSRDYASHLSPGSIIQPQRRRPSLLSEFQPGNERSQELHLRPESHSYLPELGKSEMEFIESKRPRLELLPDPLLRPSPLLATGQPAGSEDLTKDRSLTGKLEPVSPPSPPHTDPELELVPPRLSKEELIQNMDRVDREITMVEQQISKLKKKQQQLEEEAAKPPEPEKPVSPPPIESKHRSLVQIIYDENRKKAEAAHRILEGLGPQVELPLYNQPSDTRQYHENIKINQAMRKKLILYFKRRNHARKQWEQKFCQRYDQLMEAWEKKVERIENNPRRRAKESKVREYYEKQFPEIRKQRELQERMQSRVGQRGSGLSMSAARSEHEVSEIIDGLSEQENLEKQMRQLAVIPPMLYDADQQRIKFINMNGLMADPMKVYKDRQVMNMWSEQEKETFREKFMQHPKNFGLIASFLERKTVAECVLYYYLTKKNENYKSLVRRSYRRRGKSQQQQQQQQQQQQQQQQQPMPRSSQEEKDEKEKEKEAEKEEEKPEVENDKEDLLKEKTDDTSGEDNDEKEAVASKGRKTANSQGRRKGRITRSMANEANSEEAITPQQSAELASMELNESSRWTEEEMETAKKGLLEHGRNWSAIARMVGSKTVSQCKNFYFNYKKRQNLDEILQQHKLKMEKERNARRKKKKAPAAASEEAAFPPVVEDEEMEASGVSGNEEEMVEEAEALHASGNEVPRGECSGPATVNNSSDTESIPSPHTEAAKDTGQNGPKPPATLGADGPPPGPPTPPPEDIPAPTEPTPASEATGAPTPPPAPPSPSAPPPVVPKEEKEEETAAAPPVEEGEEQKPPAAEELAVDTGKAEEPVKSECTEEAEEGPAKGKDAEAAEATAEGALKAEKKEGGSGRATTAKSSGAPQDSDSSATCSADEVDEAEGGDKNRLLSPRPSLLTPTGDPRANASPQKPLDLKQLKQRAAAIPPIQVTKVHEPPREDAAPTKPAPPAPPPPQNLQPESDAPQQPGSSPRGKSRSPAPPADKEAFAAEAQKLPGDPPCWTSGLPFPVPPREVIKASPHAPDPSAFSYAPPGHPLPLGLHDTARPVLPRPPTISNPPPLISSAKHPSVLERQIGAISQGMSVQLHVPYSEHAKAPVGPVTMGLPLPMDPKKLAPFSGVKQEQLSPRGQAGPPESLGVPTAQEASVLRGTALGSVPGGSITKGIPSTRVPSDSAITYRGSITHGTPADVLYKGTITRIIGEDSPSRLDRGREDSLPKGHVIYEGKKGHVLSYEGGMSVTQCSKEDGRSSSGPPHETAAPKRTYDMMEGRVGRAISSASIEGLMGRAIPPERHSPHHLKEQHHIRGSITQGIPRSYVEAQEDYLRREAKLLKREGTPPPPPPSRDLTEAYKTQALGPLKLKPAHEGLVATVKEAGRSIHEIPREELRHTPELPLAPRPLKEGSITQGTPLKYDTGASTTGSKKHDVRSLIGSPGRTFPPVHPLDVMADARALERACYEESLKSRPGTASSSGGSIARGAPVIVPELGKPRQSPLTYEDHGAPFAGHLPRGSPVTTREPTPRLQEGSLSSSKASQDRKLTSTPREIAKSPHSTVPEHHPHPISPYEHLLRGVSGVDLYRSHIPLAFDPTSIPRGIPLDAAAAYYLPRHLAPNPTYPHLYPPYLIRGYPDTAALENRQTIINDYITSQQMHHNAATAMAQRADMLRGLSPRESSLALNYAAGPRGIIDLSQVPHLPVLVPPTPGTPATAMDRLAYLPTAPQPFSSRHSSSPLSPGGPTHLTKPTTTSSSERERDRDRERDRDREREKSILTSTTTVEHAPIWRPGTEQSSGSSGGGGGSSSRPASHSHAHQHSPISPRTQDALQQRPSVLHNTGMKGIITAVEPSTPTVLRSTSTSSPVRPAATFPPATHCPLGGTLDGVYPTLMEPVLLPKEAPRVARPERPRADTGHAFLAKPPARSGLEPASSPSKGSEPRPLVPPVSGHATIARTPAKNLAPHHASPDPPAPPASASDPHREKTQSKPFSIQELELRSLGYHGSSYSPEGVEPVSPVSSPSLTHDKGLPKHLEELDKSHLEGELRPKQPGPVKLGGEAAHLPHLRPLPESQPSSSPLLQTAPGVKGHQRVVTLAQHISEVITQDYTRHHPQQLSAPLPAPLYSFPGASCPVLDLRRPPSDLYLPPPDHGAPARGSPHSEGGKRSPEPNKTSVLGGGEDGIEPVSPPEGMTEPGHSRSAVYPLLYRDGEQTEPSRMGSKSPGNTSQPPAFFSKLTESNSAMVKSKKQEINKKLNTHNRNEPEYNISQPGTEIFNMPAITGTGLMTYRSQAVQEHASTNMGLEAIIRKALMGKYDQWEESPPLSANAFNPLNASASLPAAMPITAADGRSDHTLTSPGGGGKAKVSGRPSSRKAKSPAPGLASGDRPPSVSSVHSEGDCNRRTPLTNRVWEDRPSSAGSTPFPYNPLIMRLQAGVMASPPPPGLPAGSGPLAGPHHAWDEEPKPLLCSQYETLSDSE

As to `C=C1C(=O)O[C@H]2C3=C(C)CCC[C@]3(C)C(=O)C[C@@H]12`, the inhibition entry (in experiment [1]; in the experiment with DLD-1 [3]; with U2OS; in experiment [4]; with DLD-1 [5]; in the experiment with DLD-1 [6]) was “Active” each time. The inhibition result in experiment [2] was “inactive”.
For `COc1ccc2[nH]c(=O)c3c(c2c1)OC(C)(C)C=C3`, the inhibition result in experiment [1] is “Dose-Dependent Effect”. Also, the inhibition entry (in experiment [2]; in experiment [4]; in the experiment with DLD-1 [5]) was “inactive” throughout. Further, the inhibition entry in the experiment with DLD-1 [3] and in the experiment on U2OS was “Active” throughout.
Consider `COc1ccc(S(=O)(=O)NCC(c2ccco2)S(=O)(=O)c2cccs2)cc1F` (centres undefined), for which the inhibition entry (in experiment [2]; in the experiment on DLD-1 [5]) was “inactive” throughout.
As to `Cc1ccc(CCNc2ncnc3onc(C)c23)cc1`, the inhibition entry (in experiment [2]; in the experiment with DLD-1 [3]; with U2OS; with DLD-1 [5]) was “inactive” in each case. In the experiment on SH-SY5Y, the inhibition result was “Active”.
For the molecule `COc1ccc(NC(=O)Cn2c(SCc3ccc(F)cc3)nc3cccnc32)cc1OC`, the inhibition entry (in experiment [1]; in experiment [2]; with DLD-1 [5]) was “inactive” in each case. Besides, the inhibition entry in experiment [4] was “Active”.
